This excerpt belongs to a sample that is enriched for hits.
L major viab: reduces viability of Leishmania major promastigotes. inhibition, % at 10 µM. resazurin fluorescence viability. actives 9% (n = 200,000);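 note: promastigotes grown with compound for 44 hours at 28 °C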
Redox H2O2 prof: compounds producing H2O2 with reducing agent – biochemical, NIH compound library profiling, artefact control for MLSCN library redox annotation, primary screen; DTT-dependent redox cycling H2O2, phenol red/HRP absorbance; 100% = 100 µM peroxide control, 0% = buffer; activation, % at 10 µM; actives 0.03% (n = 200,000);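 active = activation of at least 50% relative to the plate's high and low controls in the primary single-dose screen; inactive = activation below 50%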;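 note: compound incubated with DTT at 0.8 mM final as the reducing agent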
PfGluPho inh: PfG6PD (Plasmodium falciparum) enzyme inhibition; PfGluPho enzyme, NADPH resazurin-diaphorase fluorescence; inhibition, % at 20 µM; actives 0.78% (n = 350,000);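 active = inhibition reaching at least a set limit at 20 µM in the primary screen, cut at about 59% in these data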
Diaphorase act: diaphorase activation or chemical reduction counter-screen. actives 0.005% (n = 190,000). activation factor at 20 µM. Diaphorase/resazurin coupled assay, resorufin fluorescence, 16 min; hits give high values; 1 = vehicle wells, 0 = NADH-free wells;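 active = diaphorase activity raised at least twofold by the compound at 20 µM; inactive = activation factor below 2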
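Assay system: Purified diaphorase enzyme from Clostridium kluyveri | Amount: Enzyme 0.07 U/mL final | Dosing: Compound 20 µM once, DMSO 1% | Timing: 16 min reaction at room temperature | Detection: Fluorescence, excitation 544 nm and emission 590 nm | Evaluation: Higher resorufin formation from activation or reduction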
G6PDH CS: counter-screen for G6PDH assay hits: L. mesenteroides G6PDH inhibition. Purified L. mesenteroides G6PDH, diaphorase/resazurin coupled fluorescence, 45 min. inhibition, % at 5 µM. actives 0.12% (n = 200,000)
Diaph inh CS: inhibits diaphorase or chemically oxidizes, flagging diaphorase assay artifacts. diaphorase resazurin-to-resorufin fluorescence, NADH, 16 min; bacterial (C. kluyveri) enzyme, not human. inhibition, % at 20 µM. actives 0.69% (n = 190,000);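 active = primary screen inhibition at 20 µM above a set limit, cut at about 50% in these data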
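Test system: Clostridium kluyveri diaphorase enzyme / Quantity: diaphorase at 0.14 U/mL in enzyme working solution / Incubation: 16-min room-temperature incubation before reading / Benchmarks: NADH-free wells as positive control, DMSO-only neutral wells / Signal: resorufin fluorescence 544/590 nm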
Large screens that a line does not name were inactive. Cut-off read from the data, not from the text of the source, unless noted: active = inhibition above about 50%; inactive = the rest.

COc1ccc(NC(=O)c2ccc3c(=O)n(-c4ccc(OC)cc4OC)c(=S)[nH]c3c2)c(OC)c1	L major viab 69.3
COc1ccc(-c2cc3ccccc3oc2=O)cc1NC(=O)c1ccc([N+](=O)[O-])o1	L major viab 85
Cc1ccc(C(C[N+](=O)[O-])c2c(-c3ccccc3O)[nH][nH]c2=O)cc1 (stereo not drawn)	L major viab 100
CC(C)C(=O)Nc1ccccc1C(=O)N/N=C/c1ccc([N+](=O)[O-])cc1	L major viab 52
Cc1csc(NC(=O)CSc2nnc(-c3ccccn3)n2-c2ccc(C)c(C)c2)n1	L major viab 68
COC(=O)C(/C=N/OCc1ccc([N+](=O)[O-])cc1)NC(=O)c1cccc(Cl)c1 (stereo not drawn)	none
CC(=O)O[C@]1(C(C)=O)CC[C@H]2[C@@H]3C=C(Cl)C4=CC(=O)[C@@H]5C[C@@H]5[C@]4(C)[C@H]3CC[C@@]21C	none (no result: L major viab, Redox H2O2 prof, Diaphorase act, G6PDH CS, Diaph inh CS)
C/C(=N\N1CCN(C)CC1)c1ccc(Cl)c(Cl)c1	L major viab 81.3
Cc1cccc(N2CCN(C(=O)c3cc(C)oc3C)CC2C)c1 (stereo not drawn)	L major viab 56
Nc1c(C(=O)NC2CC2)c2nc3ccccc3nc2n1-c1ccc2c(c1)OCO2	L major viab 97, Diaph inh CS 66
O=c1c2sccc2n(Cc2cc(=O)n3ccccc3n2)c(=O)n1-c1ccccc1	none
CCN(CC)C(=O)c1ccc(COc2ccccc2Br)o1	L major viab 88
COc1ccc(C(=O)Nc2ncccc2C)cc1S(=O)(=O)N1CCCc2ccccc21	none (no result: L major viab, Redox H2O2 prof, Diaphorase act, G6PDH CS, Diaph inh CS)
COc1cc(CNCCCN2CCOCC2)c(Br)cc1OC(C)C	none (no result: L major viab, Redox H2O2 prof, Diaphorase act, G6PDH CS, Diaph inh CS)
O=C(NCc1cccnc1)C(=O)NCC(c1ccco1)N1CCN(c2ccccc2F)CC1 (stereo not drawn)	L major viab 55.9
CC(C)(C)NC(=S)NC(=O)C12CC3CCC(CC(C3)C1)C2	none
Cc1ccc(C)c(NS(=O)(=O)c2cc(C(=O)Nc3ccccc3-c3ccccc3)ccc2C)c1	none
Cc1c(C)n(CCN(C)C)c2ccc(C(=O)OCCN(C)C)cc12	none (no result: L major viab, Redox H2O2 prof, Diaphorase act, G6PDH CS, Diaph inh CS)
O=c1c2ccccc2[nH]c(=S)n1CCCN1CCN(C2CCCCC2)CC1	L major viab 97.6
Cn1c(-c2cccc(Br)c2)cnc1NCc1cccnc1	L major viab 97.4
CC(=O)Nc1ccc(/C=C(\C#N)C(=O)NC2CCCCC2C)cc1 (stereo not drawn)	none
CCCCCCC(=O)N/N=C/c1ccc(Br)cc1	none
CCO[C@H]1OC(C(=O)NCc2ccccc2)=C[C@@H](c2ccc(C(F)(F)F)cc2)[C@@H]1CCCO	L major viab 53
Clc1ncnc2scc(C3COc4ccccc4O3)c12 (stereo not drawn)	L major viab 71.2
CC(C)CNC(=O)c1ccc(Cl)c(Cl)c1	none
COc1ccc(C(=O)Nc2c(N)nc(SCC(=O)N3CCCCCC3)[nH]c2=O)cc1OC	none
O=C(c1cc(-c2cccnc2)nc2ccccc12)N1CCN(S(=O)(=O)c2ccc(Cl)s2)CC1	none (no result: L major viab, Redox H2O2 prof, Diaphorase act, G6PDH CS, Diaph inh CS)
COc1ccc(Br)cc1S(=O)(=O)n1ccnc1	L major viab 63
CCSC1=NC2(CCCCC2)Nc2sc3c(c21)CCCC3	L major viab 100
Cc1c(C(=O)OCC(=O)Nc2ccc3c(c2)OCO3)cccc1[N+](=O)[O-]	none
Cc1ccc(N2CCN(CC3CC=CCC3)CC2)cc1 (stereo not drawn)	L major viab 96.7
CC(=O)NC(=S)NNC(=O)COc1ccc(Br)cc1	L major viab 86.6
COc1ccc(CNS(=O)(=O)c2c(C(=O)N3CCCCC3)c(C)n(C)c2C)cc1	none (no result: L major viab, Redox H2O2 prof, Diaphorase act, G6PDH CS, Diaph inh CS)
COc1ccc(Cn2c(SCc3cc(C)ccc3C)nc3cc(OC)c(OC)cc3c2=N)cc1	L major viab 101
Cc1cccc(C(=O)Nc2cccc(C(=O)Nc3cc(C)ccn3)c2)c1	none (no result: L major viab, Redox H2O2 prof, Diaphorase act, G6PDH CS, Diaph inh CS)
COc1ccc(CCn2c(-c3cccc([N+](=O)[O-])c3)nc3nc4ccccc4nc32)cc1	none (no result: L major viab, Redox H2O2 prof, Diaphorase act, G6PDH CS, Diaph inh CS)
CCCC(C(=O)NC1CCCC1)N(Cc1ccc2c(c1)OCO2)C(=O)c1snc(C(N)=O)c1N (stereo not drawn)	L major viab 54
Clc1ccc(OCCCN2CCc3ccccc3C2)c(Br)c1	none (no result: L major viab, Redox H2O2 prof, Diaphorase act, G6PDH CS, Diaph inh CS)
CCCCn1c(N)c(-c2nc3ccccc3s2)c2c([N+](=O)[O-])nn(C)c(=O)c21	none
Cn1c(=O)c2c(ncn2CC2OCCO2)n(C)c1=O	none (no result: L major viab, Redox H2O2 prof, Diaphorase act, G6PDH CS, Diaph inh CS)
CCOC(=O)c1cc(-c2ccccc2)n(CC(=O)Nc2ccc(OC)cc2)c1C	L major viab 51
Cc1ccc(-c2noc(CSc3nnc(Cc4cccs4)n3-c3ccccc3)n2)cc1	none
C[C@H](CO)N1C[C@H](C)[C@H](CN(C)S(=O)(=O)c2cccc(F)c2)Oc2ncc(-c3cccc(C(=O)N(C)C)c3)cc2C1=O	none (no result: L major viab, Redox H2O2 prof, Diaphorase act, G6PDH CS, Diaph inh CS)
CCNC(=S)N=Nc1c(O)n(Cc2ccc(Cl)cc2)c2ccccc12	none
CN(C)/N=C/c1c(O)ccc2ccccc12	none
Cc1ccc(Sc2cc(C)nc(-c3ccccn3)n2)cc1	none (no result: L major viab, Redox H2O2 prof, Diaphorase act, G6PDH CS, Diaph inh CS)
O=C(COc1ccc(-c2nnco2)cc1)N1CCOCC1	none (no result: L major viab, Redox H2O2 prof, Diaphorase act, G6PDH CS, Diaph inh CS)
Oc1ccc2ccccc2c1/C=N/Nc1nnc(-c2ncc[nH]2)c2ccccc12	L major viab 100
O=C(CCc1ccc(Oc2cc([N+](=O)[O-])cc([N+](=O)[O-])c2)cc1)N1CCCCC1	L major viab 92.4
COc1cc2c(cc1NC(=O)COC(=O)C(CCSC)NC(=O)c1ccccc1Cl)oc1ccccc12 (stereo not drawn)	L major viab 67 (no result: Redox H2O2 prof)
COc1ccc(Cl)cc1NC(=S)N(CCCN1CCOCC1)Cc1cn(C)c2ccccc12	L major viab 100
Cc1cc(NC(=O)CSc2nc3cc(Cl)ccc3s2)no1	none
CCNC(=S)N=Nc1c(O)[nH]c2ccc(C(C)C)cc12	L major viab 77.6
Cc1cc(O)c(/C=N/Nc2cccc(Cl)c2)c(=O)o1	L major viab 94
O=C(OCn1nnc2ccccc2c1=O)c1cccc(S(=O)(=O)N2CCOCC2)c1	none (no result: L major viab, Redox H2O2 prof, Diaphorase act, G6PDH CS, Diaph inh CS)
CSCCC(NC(=O)c1ccc(Br)cc1)C(=O)O (stereo not drawn)	L major viab 80
COc1ccc(CN2CCCC(C(=O)c3cccc(C(F)(F)F)c3)C2)cc1O (stereo not drawn)	L major viab 84.2
O=C(OC(C(=O)NC1CCCC1)c1cccnc1)C1=Cc2ccccc2OC1 (stereo not drawn)	L major viab 94
